Laboratory results published in ChEMBL document CHEMBL4308829, “Design and Synthesis of Novel Positive Allosteric Modulators of α7 Nicotinic Acetylcholine Receptors with the Ability To Rescue Auditory Gating Deficit in Mice” (J Med Chem, 2018).
Activity calls are given as the source filed them. Unless noted, no cut-off for these calls is given here.

How the values were obtained:
[1] = Plasma concentration in C57BL/6J mouse at 1 mg/kg, ip after 2 hrs by LC-MS/MS analysis; format: ADME, organism-based
In short: (§1)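 C57BL/6J mice given 1 mg/kg i.p. from a 0.4 mg/mL solution in 10% DMSO/50% PEG400/40% SBECD. Plasma and brain taken at 0.5, 2 and 8 h. Samples mixed with internal standard in methanol/acetonitrile (1:1), centrifuged and diluted 10x in methanol:water with 0.1% FA, then measured by HPLC-MS-MS. n = 3; ratio is brain over plasma concentration.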

[2] = target: Voltage-gated inwardly rectifying potassium channel KCNH2 (Homo sapiens, UniProt Q12809); test: Inhibition of human ERG expressed in HEK293 cells up to 30 uM at -80 mV holding potential by whole-cell patch clamp assay; format: cell-based
Chain of Voltage-gated inwardly rectifying potassium channel KCNH2 (Q12809 whole entry, the tested form may be a part): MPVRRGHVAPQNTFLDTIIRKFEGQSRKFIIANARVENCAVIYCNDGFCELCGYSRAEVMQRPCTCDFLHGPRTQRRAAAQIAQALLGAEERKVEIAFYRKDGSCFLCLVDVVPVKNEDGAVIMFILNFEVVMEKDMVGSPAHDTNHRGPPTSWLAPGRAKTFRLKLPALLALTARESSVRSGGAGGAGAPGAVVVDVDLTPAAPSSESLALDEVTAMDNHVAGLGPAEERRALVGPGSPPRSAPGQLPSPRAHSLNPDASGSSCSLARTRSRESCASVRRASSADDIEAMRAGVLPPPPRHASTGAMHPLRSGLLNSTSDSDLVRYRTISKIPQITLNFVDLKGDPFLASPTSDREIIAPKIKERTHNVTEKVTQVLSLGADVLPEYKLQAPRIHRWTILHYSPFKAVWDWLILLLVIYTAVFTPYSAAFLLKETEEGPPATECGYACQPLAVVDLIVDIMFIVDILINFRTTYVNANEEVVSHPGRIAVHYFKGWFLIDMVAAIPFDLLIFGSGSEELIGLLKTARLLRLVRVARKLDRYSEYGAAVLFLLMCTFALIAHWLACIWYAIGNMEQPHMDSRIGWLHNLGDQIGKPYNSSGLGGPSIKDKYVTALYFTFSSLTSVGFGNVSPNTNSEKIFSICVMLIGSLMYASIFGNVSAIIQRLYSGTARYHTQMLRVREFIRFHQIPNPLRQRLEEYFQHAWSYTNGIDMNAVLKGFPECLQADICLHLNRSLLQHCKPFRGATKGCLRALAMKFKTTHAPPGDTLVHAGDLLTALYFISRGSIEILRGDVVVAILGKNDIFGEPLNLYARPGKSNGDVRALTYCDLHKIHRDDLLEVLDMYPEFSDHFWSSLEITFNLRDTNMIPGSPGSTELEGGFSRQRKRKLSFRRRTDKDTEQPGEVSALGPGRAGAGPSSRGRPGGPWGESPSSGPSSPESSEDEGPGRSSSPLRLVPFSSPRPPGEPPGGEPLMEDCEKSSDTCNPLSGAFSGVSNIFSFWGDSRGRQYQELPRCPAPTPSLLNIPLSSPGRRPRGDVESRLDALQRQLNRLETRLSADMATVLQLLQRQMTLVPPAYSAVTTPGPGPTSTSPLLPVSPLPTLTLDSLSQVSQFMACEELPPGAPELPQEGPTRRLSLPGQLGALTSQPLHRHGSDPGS
In short: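 HEK293 cells stably expressing hERG, whole-cell clamp at room temperature. Holding -80 mV, step to +20 mV for 2 s, then -40 mV for 1.6 s, repeated every 10 s. Compound perfused at 1-30 µM, with 100 nM cisapride as reference. Peak -40 mV tail currents normalized to control, n = 4.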

[3] = target: Neuronal acetylcholine receptor; alpha3/beta4 (Rattus norvegicus) (UniProt P04757+P12392); test: Positive allosteric modulation of rat alpha3beta4 nAChR expressed in Xenopus laevis oocytes assessed as increase in acetylcholine-induced channel current at 10 uM at -90 mV holding potential by two-electrode voltage clamp method; format: cell-based
In short: (§2)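 Rat α3β4 or α4β2 subunit cRNAs (~2 ng total, 1:1) injected into oocytes, which were kept at 16 °C in ND96. Two-electrode voltage clamp at -90 mV, 24-72 h post-injection, in Ringer's containing atropine at room temperature.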

[4] = target: Neuronal acetylcholine receptor; alpha4/beta2 (Rattus norvegicus) (UniProt P09483+P12390); test: Positive allosteric modulation of rat alpha4beta2 nAChR expressed in Xenopus laevis oocytes assessed as increase in acetylcholine-induced channel current at 10 uM at -90 mV holding potential by two-electrode voltage clamp method; format: cell-based; in short: as §2
[5] = Clearance in rat at 3 mg/kg, iv by LC-MS/MS analysis; format: ADME, organism-based; details: in vivo
In short: (§3)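 Rat plasma stored at -20 °C, spiked with internal standard, protein-precipitated with methanol, centrifuged and filtered before LC-MS/MS. C18 column at 40 °C, acetonitrile/0.1% formic acid (80:20) isocratic at 0.5 mL/min. Positive ESI with MRM m/z 400.0->129.9. Parameters taken per rat by non-compartmental analysis, n = 3.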

[6] = target: T1, Neuronal acetylcholine receptor subunit alpha-7 (Homo sapiens, UniProt P36544); test: Induction of desensitization of human alpha7 nAChR expressed in Xenopus laevis oocytes assessed as acetylcholine-induced channel desensitization time constant at 10 uM at -90 mV holding potential by two-electrode voltage clamp method (reference value: 5.56 +/- 1.27); format: cell-based
T1 sequence (P36544 whole entry): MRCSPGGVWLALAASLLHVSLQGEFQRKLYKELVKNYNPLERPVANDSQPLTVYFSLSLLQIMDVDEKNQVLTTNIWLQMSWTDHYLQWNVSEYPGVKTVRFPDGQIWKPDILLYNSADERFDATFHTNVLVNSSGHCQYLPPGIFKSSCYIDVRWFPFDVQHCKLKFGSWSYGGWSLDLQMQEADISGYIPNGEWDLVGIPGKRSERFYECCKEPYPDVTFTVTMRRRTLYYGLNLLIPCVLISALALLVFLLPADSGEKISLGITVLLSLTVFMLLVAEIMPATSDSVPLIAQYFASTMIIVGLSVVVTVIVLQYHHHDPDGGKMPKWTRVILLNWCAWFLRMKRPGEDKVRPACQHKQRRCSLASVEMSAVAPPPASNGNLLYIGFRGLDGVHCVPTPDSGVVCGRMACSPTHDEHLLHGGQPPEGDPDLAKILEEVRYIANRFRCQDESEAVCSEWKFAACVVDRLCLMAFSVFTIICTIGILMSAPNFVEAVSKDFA

[7] = Ratio of drug level in C57BL/6J mouse brain to plasma at 1 mg/kg, ip after 2 hrs by LC-MS/MS analysis; format: ADME, organism-based; details: read-out: BPR; in short: as §1
[8] = AUCinfinity in rat at 3 mg/kg, iv by LC-MS/MS analysis; format: ADME, organism-based; design: dose 3 mg/kg, route intravenous, time infinity; details: in vivo; in short: as §3
[9] = target: GABA-A receptor; anion channel (Homo sapiens) (UniProt P14867+P47870+P18507+P28472+P48169+Q99928+Q9UN88+P34903+O00591+O14764+Q8N1C3+P18505+P78334+P47869+P31644+Q16445); test: Positive allosteric modulation of human GABA-A receptor expressed in Xenopus laevis oocytes assessed as increase in GABA-induced channel current 10 uM by two-electrode voltage clamp method; format: cell-based
[10] = Plasma concentration in C57BL/6J mouse at 1 mg/kg, ip after 8 hrs by LC-MS/MS analysis; format: ADME, organism-based; in short: as §1
[11] = Apparent volume of distribution during terminal phase in rat at 60 mg/kg, po by LC-MS/MS analysis; format: ADME, organism-based; details: in vivo; in short: as §3
[12] = Drug uptake in C57BL/6J mouse brain at 1 mg/kg, ip after 2 hrs by LC-MS/MS analysis; format: ADME, organism-based; details: read-out: Drug uptake; in short: as §1
[13] = Apparent clearance in rat at 60 mg/kg, po by LC-MS/MS analysis; format: ADME, organism-based; details: in vivo; in short: as §3
[14] = Half life in rat at 60 mg/kg, po by LC-MS/MS analysis; format: ADME, organism-based; details: in vivo; in short: as §3
[15] = Ratio of drug level in C57BL/6J mouse brain to plasma at 1 mg/kg, ip after 8 hrs by LC-MS/MS analysis; format: ADME, organism-based; details: read-out: BPR; in short: as §1
[16] = MRT in rat at 60 mg/kg, po by LC-MS/MS analysis; format: ADME, organism-based; details: in vivo; in short: as §3
[17] = MRT in rat at 3 mg/kg, iv by LC-MS/MS analysis; format: ADME, organism-based; details: in vivo; in short: as §3
[18] = Ratio of drug level in C57BL/6J mouse brain to plasma at 1 mg/kg, ip after 0.5 hrs by LC-MS/MS analysis; format: ADME, organism-based; details: read-out: BPR; in short: as §1
[19] = Plasma concentration in C57BL/6J mouse at 1 mg/kg, ip after 0.5 hrs by LC-MS/MS analysis; format: ADME, organism-based; in short: as §1
[20] = Tmax in rat at 60 mg/kg, po by LC-MS/MS analysis; format: ADME, organism-based; details: in vivo; in short: as §3
[21] = target: T1, Neuronal acetylcholine receptor subunit alpha-7; test: Positive allosteric modulation of human alpha7 nAChR expressed in Xenopus laevis oocytes assessed as increase in acetylcholine-induced channel current by measuring maximum efficacy of acetylcholine at 10 uM at -90 mV holding potential preincubated for 2 mins followed by co-application with acetylcholine for 10 secs by two-electrode voltage clamp method (reference value: 109 +/- 2%); format: cell-based
[22] = AUClast in rat at 3 mg/kg, iv by LC-MS/MS analysis; format: ADME, organism-based; design: dose 3 mg/kg, time 0 - last, route intravenous; details: in vivo; in short: as §3
[23] = Drug uptake in C57BL/6J mouse brain at 1 mg/kg, ip after 0.5 hrs by LC-MS/MS analysis; format: ADME, organism-based; details: read-out: Drug uptake; in short: as §1
[24] = AUCinfinity in rat at 60 mg/kg, po by LC-MS/MS analysis; format: ADME, organism-based; design: dose 60 mg/kg, time infinity, route oral; details: in vivo; in short: as §3
[25] = target: T1, Neuronal acetylcholine receptor subunit alpha-7; test: Agonist activity at human alpha7 nAChR expressed in Xenopus laevis oocytes assessed as induction of channel current at -90 mV holding potential by two-electrode voltage clamp method; format: cell-based

concentration at 2 h [1]: 9.8 ng/mL
Activity [3]: inactive
Activity [4]: inactive
clearance [5]: 0.0833 mL/min/kg
Kp at 2 h [7]: 2.7
AUC(0-inf) [8]: 680 ng·h/mL
Activity [9]: inactive
concentration at 8 h [10]: 0.9 ng/mL
Vd/F [11]: 0.6 L/kg
concentration at 2 h [12]: 26.3 ng/g
CL/F [13]: 1 mL/min/kg
half-life [14]: 7.4 h
Kp at 8 h [15]: 2.3
MRT [16]: 9.5 h
MRT [17]: 7 h
Kp at 0.5 h [18]: 2.5
concentration at 0.5 h [19]: 34.3 ng/mL
Tmax [20]: 1.3 h
Emax [21]: 1540%
AUC(0-t) [22]: 600 ng·h/mL
concentration at 0.5 h [23]: 84.7 ng/g
AUC(0-inf) [24]: 1100 ng·h/mL
Activity [25]: inactive
SMILES: Cc1cccc(Cl)c1-n1cnc2nc(SCc3ccccc3)sc2c1=O
inhibition (INH) [2]: Not Active
Activity [6]: 6.54
